Data reported in ChEMBL document CHEMBL1149300, “Novel retinoic acid metabolism blocking agents endowed with multiple biological activities are efficient growth inhibitors of human breast and prostate cancer cells in vitro and a human breast tumor xenograft in nude mice” (J Med Chem, 2004).
The source made the active and inactive calls. The calls are words filed in the database; no cut-off is given here.

Tests used:
[1] = Inhibition of ATRA hydroxylase in Syrian golden hamster liver microsome assessed ATRA metabolism using [11.12-3H]-ATRA; type: microsomes, Mesocricetus auratus
Summary of the method: (§1)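 Microsomes from male Syrian golden hamster liver, or from T47D cells pretreated with 1 µM ATRA. Incubation in 0.1 M phosphate buffer pH 7.4 with NADPH, MgCl2 and BSA, inhibitor in DMSO; 3 min preincubation at 37 °C, then [11,12-3H]-ATRA for 30 min at 37 °C under oxygen. Ethyl acetate extraction, reverse-phase HPLC with radiometric detection; percent polar metabolites; IC50 from dose-response curves.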

MDA-MB-231 [2] = test: Growth inhibition of human MDA-MB-231 cells after 6 days by MTT assay; type: functional, cell-based; conditions: MDA-MB-231, 144 h
[3] = Displacement of [11,12-3H]ARTA from RARgamma; set-up: species or system Homo sapiens
Summary of the method: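 Recombinant S-Tag RARα, RARβ or RARγ fusion protein extracts (10-30 µg/mL total protein) in HEPES pH 7.9 binding buffer. Incubated with 1 nM [3H]all-trans-RA and 0-500 nM test compound for 3 h at 27 °C. Nonspecific binding measured with a 200-fold excess of unlabeled RA; IC50 from dose-response curves, at least two experiments.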

[4] = molecular target: T1, Retinoic acid receptor beta (Homo sapiens, UniProt P10826); test: Displacement of [11,12-3H]ARTA from RARbeta
T1 sequence (P10826 whole entry): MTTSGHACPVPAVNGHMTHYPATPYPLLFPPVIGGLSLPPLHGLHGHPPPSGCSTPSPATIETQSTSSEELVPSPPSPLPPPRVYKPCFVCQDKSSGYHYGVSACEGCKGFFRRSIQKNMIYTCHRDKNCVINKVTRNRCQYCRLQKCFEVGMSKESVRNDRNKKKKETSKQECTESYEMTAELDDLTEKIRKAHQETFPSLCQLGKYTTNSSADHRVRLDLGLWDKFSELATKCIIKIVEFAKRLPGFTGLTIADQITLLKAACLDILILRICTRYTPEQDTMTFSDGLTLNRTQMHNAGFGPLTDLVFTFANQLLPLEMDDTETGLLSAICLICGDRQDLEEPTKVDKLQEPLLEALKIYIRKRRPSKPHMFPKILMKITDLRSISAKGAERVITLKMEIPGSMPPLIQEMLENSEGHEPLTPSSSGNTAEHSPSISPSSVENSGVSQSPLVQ
Summary of the method: (§2)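 Recombinant S-Tag RARα, RARβ or RARγ fusion protein extracts (10-30 µg/mL total protein) in HEPES pH 7.9 binding buffer. Incubated with 1 nM [3H]all-trans-RA and 0-500 nM test compound for 3 h at 27 °C.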

[5] = molecular target: T2, Retinoic acid receptor alpha (Homo sapiens, UniProt P10276); test: Displacement of [11,12-3H]ARTA from RARalpha; summary of the method: as §2
T2 sequence (P10276 whole entry): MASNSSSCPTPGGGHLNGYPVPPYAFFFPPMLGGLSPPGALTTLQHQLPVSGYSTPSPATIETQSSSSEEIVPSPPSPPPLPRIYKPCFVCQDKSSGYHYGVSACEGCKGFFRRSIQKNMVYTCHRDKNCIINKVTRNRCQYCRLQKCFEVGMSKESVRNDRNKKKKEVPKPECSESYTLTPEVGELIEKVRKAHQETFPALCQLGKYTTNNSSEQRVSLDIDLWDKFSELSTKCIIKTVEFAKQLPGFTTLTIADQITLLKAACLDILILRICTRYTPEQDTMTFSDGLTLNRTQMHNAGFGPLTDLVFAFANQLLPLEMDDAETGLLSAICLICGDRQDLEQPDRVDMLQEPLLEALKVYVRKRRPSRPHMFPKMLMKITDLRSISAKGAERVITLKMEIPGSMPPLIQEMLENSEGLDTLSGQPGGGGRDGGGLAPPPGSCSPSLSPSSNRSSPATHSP

T47D [6] = test: Growth inhibition of human T47D cells after 6 days by MTT assay; type: functional, cell-based; conditions: 144 h
Summary of the method: (§3)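 MCF-7 (IMEM, 5% FBS) or T47D (RPMI 1640, 10% FBS) cells, 1 × 10^4 per well, adhered ~18 h, then exposed to 0.0001-10 µM drug (ethanol) for 6 days with media and drug renewed on day 4. MTT for 2 h, formazan dissolved in DMSO, A540. Triplicate wells, 2-3 experiments; IC50 by nonlinear regression.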

PC-3 = test: Growth inhibition of human PC3 cells after 6 days by MTT assay; type: functional, cell-based; conditions: PC-3, 144 h
Summary of the method: (§4)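 LNCaP cells (1 × 10^4) on poly-L-lysine-coated wells, attached 36 h; PC-3 cells (1 × 10^4), uncoated, attached 24 h; both in RPMI 1640. Treated with a concentration range of drug for 6 days, medium changed every 3 days. MTT read-out at 540 nm; IC50 by nonlinear regression from at least two experiments.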

LNCaP [7] = test: Growth inhibition of human LNCaP cells after 6 days by MTT assay; type: functional, cell-based; conditions: 144 h; summary of the method: as §4
Cytochrome P450 26A1 [8] = molecular target: T3, Cytochrome P450 26A1 (Homo sapiens, UniProt O43174); test: Inhibition of ATRA-induced CYP26 in human MCF7 cells assessed ATRA as metabolism using [11.12-3H]-ATRA; type: functional, cell-based
T3 sequence (O43174 whole entry): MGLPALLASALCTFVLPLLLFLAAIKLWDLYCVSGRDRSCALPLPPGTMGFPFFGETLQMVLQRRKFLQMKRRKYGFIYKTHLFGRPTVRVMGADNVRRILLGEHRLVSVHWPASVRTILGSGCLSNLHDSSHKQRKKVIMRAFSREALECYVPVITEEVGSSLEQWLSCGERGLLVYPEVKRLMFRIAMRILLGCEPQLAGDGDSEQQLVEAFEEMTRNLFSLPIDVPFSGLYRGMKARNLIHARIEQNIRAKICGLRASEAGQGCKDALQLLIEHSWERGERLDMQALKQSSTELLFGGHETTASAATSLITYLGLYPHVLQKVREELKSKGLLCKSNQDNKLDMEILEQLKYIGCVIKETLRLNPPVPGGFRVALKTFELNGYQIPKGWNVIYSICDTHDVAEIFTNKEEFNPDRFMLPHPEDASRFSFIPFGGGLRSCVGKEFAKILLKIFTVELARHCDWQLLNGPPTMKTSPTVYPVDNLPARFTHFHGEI
Summary of the method: (§5)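 MCF-7 or T47D cells (1 × 10^6 per well) induced with 1 µM ATRA for 12-15 h, washed, then given inhibitor (0.0001-10 µM, ethanol stock) plus 0.001 µM [11,12-3H]-ATRA for 5 h. Media and cells extracted with ethyl acetate; metabolites measured by reverse-phase HPLC with radiometric detection; IC50 from dose-response curves.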

Cytochrome P450 26A1 [9] = molecular target: T3, Cytochrome P450 26A1; test: Inhibition of ATRA-induced CYP26 in human T47D cells assessed as ATRA metabolism using [11.12-3H]-ATRA; type: functional, cell-based; summary of the method: as §5
MCF7 [10] = test: Growth inhibition of human MCF7 cells after 6 days by MTT assay; type: functional, cell-based; conditions: MCF7, 144 h; summary of the method: as §3
T47D [11] = test: Induction of apoptosis in human T47D cells at 1 uM for 6 days by TUNEL assay; type: functional, cell-based
Summary of the method: (§6)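 MCF-7 or T47D cells exposed to 1 µM compound for 6 days, then trypsinized, fixed in 1% paraformaldehyde and stored in 70% ethanol at -20 °C overnight. TdT/BrdUTP labeling (APO-BRDU TUNEL), fluorescein anti-BrdU plus PI/RNase stain; apoptotic cells counted by flow cytometry.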

MDA-MB-231 [12] = test: Growth inhibition of human MDA-MB-231 cells up to 10 uM after 6 days by MTT assay; type: functional, cell-based
Cytochrome P450 26A1 [13] = molecular target: T3, Cytochrome P450 26A1; test: Inhibition of ATRA-induced CYP26 in human T47D cell microsome assessed as ATRA metabolism using [11.12-3H]-ATRA; type: functional, microsomes; summary of the method: as §1
LNCaP [14] = test: Induction of cell differentiation in human LNCaP cells after 6 days; type: functional, cell-based
Summary of the method: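 LNCaP cells given 1 µM compound, alone or with 1 µM ATRA, for 6 days. Lysates (50 µg) run on 10% SDS-PAGE and Western blotted with anti-cytokeratin 8/18, β-actin as control. ECL detection; band intensity by densitometry taken as the differentiation marker.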

MCF7 [15] = test: Induction of apoptosis in human MCF7 cells at 1 uM for 6 days by TUNEL assay; type: functional, cell-based; summary of the method: as §6

SMILES: COC(=O)/C=C(C)/C=C/C=C(C)/C=C/C1=C(C)C(=N/O)/CCC1(C)C
- IC50 [1]: 23 nM

SMILES: CC1=C(/C=C/C(C)=C/C=C/C(C)=C/C(=O)n2ccnc2)C(C)(C)CCC1
- IC50 (MDA-MB-231 [2]): 7000 nM
- IC50 [3]: 500 nM
- IC50 [4]: 500 nM
- IC50 [1]: 61.2 nM
- IC50 [5]: > 1000 nM

SMILES: CC1=C(/C=C/C(C)=C/C=C/C(C)=C/C(=O)n2cncn2)C(C)(C)CCC1
- IC50 [3]: 80 nM
- IC50 [4]: 90 nM
- IC50 [1]: 51.7 nM
- IC50 [5]: 20 nM

SMILES: CC1=C(/C=C/C(C)=C/C=C/C(C)=C/C(=O)Nc2ccc(O)cc2)C(C)(C)CCC1n1ccnc1 (racemic)
- IC50 (T47D [6]): 570 nM
- IC50 (MDA-MB-231 [2]): 6300 nM
- IC50 (PC-3): 1500 nM
- IC50 (LNCaP [7]): 9000 nM
- IC50 [1]: 43.7 nM
- Ki [1]: 0.35 nM
- IC50 (Cytochrome P450 26A1 [8]): 56 nM
- IC50 (Cytochrome P450 26A1 [9]): 24 nM
- IC50 (MCF7 [10]): 610 nM

SMILES: CC1=C(/C=C/C(C)=C/C=C/C(C)=C/C(=O)n2ccnc2)C(C)(C)CCC1n1ccnc1 (racemic)
- IC50 (T47D [6]): 9 nM
- Activity (T47D [11]): Active
- IC50 (PC-3): 5800 nM
- IC50 (LNCaP [7]): 10000 nM
- Activity (MDA-MB-231 [12]): inactive
- IC50 (Cytochrome P450 26A1 [13]): 5.2 nM
- Activity (LNCaP [14]): Active
- IC50 [1]: 0.05 nM
- Ki [1]: 62 nM
- IC50 (Cytochrome P450 26A1 [8]): 24.7 nM
- IC50 (Cytochrome P450 26A1 [9]): 10 nM
- IC50 (MCF7 [10]): 130 nM
- Activity (MCF7 [15]): Active

SMILES: COC(=O)/C=C(C)/C=C/C=C(C)/C=C/C1=C(C)C(n2cnnc2)CCC1(C)C (racemic)
- IC50 [1]: 21.7 nM

SMILES: COC(=O)/C=C(C)/C=C/C=C(C)/C=C/C1=C(C)C(n2ccnc2)CCC1(C)C (racemic)
- IC50 (MDA-MB-231 [2]): 7500 nM
- IC50 (Cytochrome P450 26A1 [13]): 40 nM
- IC50 [1]: 0.009 nM
- Ki [1]: 46 nM
- IC50 (Cytochrome P450 26A1 [8]): 200 nM
- IC50 (Cytochrome P450 26A1 [9]): 215 nM

SMILES: CC1=C(/C=C/C(C)=C/C=C/C(C)=C\C(=O)Nc2ccc(O)cc2)C(C)(C)CCC1n1ccnc1 (racemic)
- IC50 [1]: 76.7 nM
- Ki [1]: 0.78 nM

SMILES: CC1=C(/C=C/C(C)=C/C=C/C(C)=C\C(=O)n2ccnc2)C(C)(C)CCC1n1ccnc1 (racemic)
- IC50 [1]: 57.5 nM

SMILES: CC1=C(/C=C/C(C)=C/C=C/C(C)=C\C(=O)O)C(C)(C)CCC1n1ccnc1 (racemic)
- IC50 [3]: 65 nM
- IC50 [4]: 175 nM
- IC50 [1]: 119 nM
- Ki [1]: 4.12 nM
- IC50 [5]: 100 nM

SMILES: CC1=C(/C=C/C(C)=C/C=C/C(C)=C/C(=O)O)C(C)(C)CCC1n1cncn1 (racemic)
- IC50 [3]: 700 nM
- IC50 [4]: 1000 nM
- IC50 [1]: 5.84 nM
- IC50 [5]: > 1000 nM

SMILES: COC(=O)/C=C(C)/C=C/C=C(C)/C=C/C1=C(C)C(n2cncn2)CCC1(C)C (racemic)
- IC50 [1]: 2 nM

SMILES: CC1=C(/C=C/C(C)=C/C=C/C(C)=C/C(=O)O)C(C)(C)CCC1n1cnnc1 (racemic)
- IC50 [3]: 300 nM
- IC50 [4]: 250 nM
- IC50 [1]: 46.7 nM
- IC50 [5]: 410 nM

SMILES: COC(=O)/C=C(C)/C=C/C=C(C)/C=C/C1=C(C)[C@H](n2ccnc2)CCC1(C)C (stereo in doubt; (+)-5)
- IC50 (Cytochrome P450 26A1 [13]): 800 nM
- IC50 (Cytochrome P450 26A1 [9]): 6000 nM

SMILES: COC(=O)/C=C(C)/C=C/C=C(C)/C=C/C1=C(C)[C@H](n2ccnc2)CCC1(C)C (stereo in doubt; (-)-5)
- IC50 (Cytochrome P450 26A1 [13]): 680 nM
- IC50 (Cytochrome P450 26A1 [9]; t47d): 6000 nM

SMILES: CC1=C(/C=C/C(C)=C/C=C/C(C)=C/C(=O)Nc2ccc(O)cc2)C(C)(C)CCC1 [FENRETINIDE]
- IC50 (MDA-MB-231 [2]): 7700 nM
- IC50 (PC-3): 3600 nM
- IC50 (LNCaP [7]): 7500 nM
- IC50 [1]: 31800 nM
- IC50 (MCF7 [10]): 150 nM

SMILES: CC(=O)N1CCN(c2ccc(OCC3COC(Cn4ccnc4)(c4ccc(Cl)cc4Cl)O3)cc2)CC1 (stereo unspecified) [KETOCONAZOLE]
- IC50 [1]: 34000 nM
